Experimental data from ChEMBL document CHEMBL2331318, “Azide-alkyne cycloaddition en route to 1H-1,2,3-triazole-tethered 7-chloroquinoline-isatin chimeras: synthesis and antimalarial evaluation” (Eur J Med Chem, 2013).

Each compound was assayed on Plasmodium falciparum (assay: In vitro antimalarial activity against ring stage of chloroquine-resistant Plasmodium falciparum W2 cultured in medium containing 10% human serum assessed as inhibition of parasite growth after 48 hrs by YOYO-1 dye based flow cytometry). Conditions: W2, 48 h.
Assay type: functional, organism-based
Method in brief: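 Ring-stage microwell cultures were exposed to a range of compound concentrations for 48 h, with 0.1% DMSO maximum and in the no-inhibitor controls. Cells were fixed in 1% formaldehyde/PBS pH 7.4 for 48 h at room temperature, then stained with 1 nM YOYO-1 in 0.1% Triton X-100/PBS. Parasitemia was counted by flow cytometry, and IC50 obtained by nonlinear regression of % control parasitemia from duplicate experiments.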

| Compound | IC50 [nM] |
| --- | --- |
| O=C1C(=O)N(Cc2cnnn2CCNc2ccnc3cc(Cl)ccc23)c2ccccc21 | 3070 |
| O=C1C(=O)N(Cc2cnnn2CCNc2ccnc3cc(Cl)ccc23)c2ccc(F)cc21 | 2300 |
| O=C1C(=O)N(Cc2cnnn2CCNc2ccnc3cc(Cl)ccc23)c2ccc(Cl)cc21 | 1370 |
| O=C1C(=O)N(Cc2cnnn2CCNc2ccnc3cc(Cl)ccc23)c2ccc(Br)cc21 | 1730 |
| Cc1ccc2c(c1)C(=O)C(=O)N2Cc1cnnn1CCNc1ccnc2cc(Cl)ccc12 | 1630 |
| O=C1C(=O)N(Cc2cnnn2CCCNc2ccnc3cc(Cl)ccc23)c2ccccc21 | 3850 |
| O=C1C(=O)N(Cc2cnnn2CCCNc2ccnc3cc(Cl)ccc23)c2ccc(F)cc21 | 1350 |
| O=C1C(=O)N(Cc2cnnn2CCCNc2ccnc3cc(Cl)ccc23)c2ccc(Cl)cc21 | 1210 |
| O=C1C(=O)N(Cc2cnnn2CCCNc2ccnc3cc(Cl)ccc23)c2ccc(Br)cc21 | 1660 |
| Cc1ccc2c(c1)C(=O)C(=O)N2Cc1cnnn1CCCNc1ccnc2cc(Cl)ccc12 | 1300 |
| O=C1C(=O)N(Cc2cnnn2-c2ccnc3cc(Cl)ccc23)c2ccccc21 | > 5000 |
| O=C1C(=O)N(Cc2cnnn2-c2ccnc3cc(Cl)ccc23)c2ccc(F)cc21 | > 5000 |
| O=C1C(=O)N(Cc2cnnn2-c2ccnc3cc(Cl)ccc23)c2ccc(Cl)cc21 | > 5000 |
| O=C1C(=O)N(Cc2cnnn2-c2ccnc3cc(Cl)ccc23)c2ccc(Br)cc21 | > 5000 |
| Cc1ccc2c(c1)C(=O)C(=O)N2Cc1cnnn1-c1ccnc2cc(Cl)ccc12 | > 5000 |
